Consider four molecules from article PMC3873039 (Anti-Cancer Agents in Medicinal Chemistry, 2013).

pEC50, pIC50: −log10 of the molar value.

Assay [1] relates to HL60. Briefly: CellTiter-Glo luminescent cell viability assay. In kind it is cell-based, human. Conditions: HL60, 24 h, doses 0, 2, 10, 50, 250, 500 µM, p<0.05. The gist of the method: (§1)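 Cells grown in RPMI 1640 with 10% FBS, 1.5 mM L-glutamine and penicillin/streptomycin at 37 °C, 5% CO2. Seeded at 2.5 x 10³ cells/well and exposed 24 h to ethanol-dissolved test compound (0, 2, 10, 50, 250, 500 µM) with 0.1% ethanol vehicle. ATP luminescence normalized to vehicle (100%). IC50 taken from linear regression. Lowest significant dose set by one-way ANOVA/Tukey, p<0.05. Triplicates, three independent experiments.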
(In general: ATP-based viability assays read luminescence as a measure of living cells.)

For assay [2], the system named is all leukemia cell lines. Briefly: CellTiter-Glo assay, summary over the leukemia panel. In kind it is cell-based, human. Conditions: Homo sapiens, 24 h, read-out: IC50 values (range over leukemia cell lines). The gist of the method:
(§2)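 Cells plated at 2.5 x 10^3 per well in complete RPMI 1640 (10% FBS, 37 °C, 5% CO2). Test compounds dissolved in ethanol and dosed at 2–500 µM for 24 h; vehicle control was 0.1% (v/v) ethanol. Viability was read as ATP luminescence, normalised to vehicle (100%). IC50 was taken from linear regression of each curve. Triplicates, three independent experiments.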

The subject of the next assay is KG1a. Kind of assay: NucView caspase 3 activity assay by flow cytometry. It is filed as cell-based, human. The following applies: 24 h; for pEC50: Homo sapiens, KG-1a, read-out: AP50 (50% induction of apoptosis), Caspase 3 activity assay (C3); for The lowest dose of polyphenols at which there was a significant induction of apoptosis compared to the vehicle control: KG1a, caspase 3 activity, p<0.05. The gist of the method:
(§3)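 Seeded at 0.5 x 10⁶ cells/well and treated 24 h, with series of 0–50 or 0–250 µM depending on compound. Normalized to vehicle (0% apoptosis). Mean ± STD, three independent experiments in triplicate. One-way ANOVA/Tukey, p<0.05. AP50 = concentration giving 50% apoptotic cells.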
(In general: In flow cytometry, cells or beads pass a laser one at a time.)

Assay [3] relates to U937. Briefly: CellTiter-Glo luminescent cell viability assay. In kind it is cell-based, human. Conditions: U937, 24 h, doses 0, 2, 10, 50, 250, 500 µM, p<0.05. The gist of the method: as §1
The subject of assay [4] is MOLT-3. Briefly: NucView caspase 3 activity assay by flow cytometry. In kind it is cell-based, human. The following applies: for pEC50: Homo sapiens, MOLT-3, 24 h, read-out: AP50 (50% induction of apoptosis), Caspase 3 activity assay (C3); for The lowest dose of polyphenols at which there was a significant induction of apoptosis compared to the vehicle control: MOLT-3, caspase 3 activity, 24 h, p<0.05. The gist of the method:
as §3

In another assay the test system is K562. Kind of assay: NucView caspase 3 activity assay by flow cytometry. Conditions: for pEC50: Homo sapiens, K562, 24 h, read-out: AP50 (50% induction of apoptosis), Caspase 3 activity assay (C3); for The lowest dose of polyphenols at which there was a significant induction of apoptosis compared to the vehicle control: K562, caspase 3 activity, 24 h, p<0.05. In kind it is cell-based, human. The gist of the method: as §3

Assay [5] deals with JURKAT. Briefly: Cell cycle analysis, propidium iodide flow cytometry. In kind it is cell-based, human. The following applies: IC50 dose, 24 h, p<0.05. The gist of the method:
(§4)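 Seeded at 0.5 x 10^6 cells per well in 12-well plates and treated 24 h at the IC50 concentration of each test compound from CellTiter-Glo. Cells were pelleted (400 g, 5 min), PBS-washed and fixed in 80% ethanol overnight at -20 °C. Staining used 50 µg/mL PI plus RNase overnight at 4 °C.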

Assay [6] concerns U937. The description is as above. It is filed as cell-based, human. The following applies: U937, IC50 dose, 24 h; vehicle control G0/G1 = 44.03%. The gist of the method: as §4
Assay [7] concerns MOLT-3. Kind of assay: CellTiter-Glo luminescent cell viability assay. In kind it is cell-based, human. The following applies: MOLT-3, 24 h, doses 0, 2, 10, 50, 250, 500 µM, p<0.05. The gist of the method: as §1
Another assay deals with CCRF-CEM. Briefly: NucView caspase 3 activity assay by flow cytometry. In kind it is cell-based, human. The following applies: 24 h; for pEC50: Homo sapiens, read-out: AP50 (50% induction of apoptosis), Caspase 3 activity assay (C3); for The lowest dose of polyphenols at which there was a significant induction of apoptosis compared to the vehicle control: caspase 3 activity, p<0.05. The gist of the method:
as §3

The subject of assay [8] is THP-1. Briefly: CellTiter-Glo luminescent cell viability assay. It is filed as cell-based, human. Conditions: THP-1, 24 h, doses 0, 2, 10, 50, 250, 500 µM, p<0.05. The gist of the method:
as §1

In assay [9] the test system is THP-1. Kind of assay: Cell cycle analysis, propidium iodide flow cytometry. It is filed as cell-based, human. Conditions: THP-1, IC50 dose, 24 h; vehicle control G0/G1 = 42.3%. The gist of the method:
as §4

In assay [10] the test system is JURKAT. Kind of assay: CellTiter-Glo luminescent cell viability assay. In kind it is cell-based, human. Conditions: 24 h, doses 0, 2, 10, 50, 250, 500 µM, p<0.05. The gist of the method:
as §1

The subject of assay [11] is HL60. Kind of assay: Cell cycle analysis, propidium iodide flow cytometry. In kind it is cell-based, human. Conditions: HL60, IC50 dose, 24 h; for Percentage of cells in S phase of cell cycle (significant accumulation): vehicle control S = 33.6%; for Percentage of cells in G0/G1 phase of cell cycle (significant accumulation): vehicle control G0/G1 = 56.8%. The gist of the method: as §4

The test system of assay [12] is HL60. Briefly: NucView caspase 3 activity assay by flow cytometry. In kind it is cell-based, human. The following applies: for The lowest dose of polyphenols at which there was a significant induction of apoptosis compared to the vehicle control: HL60, caspase 3 activity, 24 h, p<0.05; for pEC50: Homo sapiens, HL-60, 24 h, read-out: AP50 (50% induction of apoptosis), Caspase 3 activity assay (C3). The gist of the method: as §3

The subject of another assay is leukemia cell lines. Kind of assay: Cell cycle analysis, summary over the leukemia panel. It is filed as cell-based, human. The following applies: IC50 dose, 24 h, 8 leukemia cell lines. The gist of the method: as §4
The subject of the next assay is lymphoid cell lines. Briefly: CellTiter-Glo assay, summary over lymphoid lines. In kind it is cell-based. The following applies: Homo sapiens, 24 h, read-out: IC50 (range in lymphoid cell lines). The gist of the method: as §2
In a further assay the test system is myeloid cell lines. Briefly: CellTiter-Glo assay, summary over myeloid lines. In kind it is cell-based. The following applies: Homo sapiens, 24 h, read-out: IC50 (range in myeloid cell lines). The gist of the method: as §2
Assay [13] deals with all leukemia cell lines. Briefly: Apoptosis. It is filed as cell-based, human.

As a reminder, the pIC50 is the IC50 on a negative log10 scale, so that one unit is a factor of ten. Regarding `O=C1c2cccc(O)c2C(=O)c2c(O)cc(CO)cc21` [Aloe - Emodin, Aloe-emodin], the “The lowest dose of polyphenols at which there was a significant inhibition of cell proliferation compared to the vehicle control” value in the assay with HL60 [1] is 50 µM; in the assay on U937 [3], 50 µM; with MOLT-3 [7], 50 µM; in the assay with THP-1 [8] it was 250 µM; in the assay on JURKAT [10], 50 µM. Further, in the assay on all leukemia cell lines [2], the negative-log IC50 (pIC50) is 3.35 to 3.74. The pEC50 in the assay with KG1a was less than 3.60; in the assay on MOLT-3 [4], 4.30; in the assay on K562, less than 3.60; with CCRF-CEM, 4.30; with HL60 [12], 3.73. The “The lowest dose of polyphenols at which there was a significant induction of apoptosis compared to the vehicle control” value in the assay with KG1a, in the assay on MOLT-3 [4], in the assay on K562, in the assay on CCRF-CEM and in the assay with HL60 [12] was 50 µM in each case. For the same molecule, the “Phase of cell cycle accumulation” value with JURKAT [5] is reported as “S-phase”. Besides, the “Percentage of cells in G0/G1 phase of cell cycle (significant accumulation)” value is “G0/G1 =53%” in the assay on U937 [6] and “G0/G1 =52%” in the assay on THP-1 [9]. The “Percentage of cells in S phase of cell cycle (significant accumulation)” value in the assay on HL60 [11] is reported as “S =35%”.
Take `O=c1cc(-c2ccccc2)oc2cc(O)cc(O)c12` [Chrysin]: the “The lowest dose of polyphenols at which there was a significant inhibition of cell proliferation compared to the vehicle control” value is reported as 50 µM with HL60 [1]; 50 µM in the assay with U937 [3]; 50 µM in the assay on MOLT-3 [7]; 250 µM in the assay on THP-1 [8]; 50 µM in the assay on JURKAT [10]. Moreover, the pEC50 with KG1a was less than 3.60; in the assay on MOLT-3 [4] it was 3.85; in the assay on K562, less than 3.60; with CCRF-CEM it was 3.60; in the assay on HL60 [12], 3.76. The “The lowest dose of polyphenols at which there was a significant induction of apoptosis compared to the vehicle control” value in the assay on KG1a is listed as 250 µM; in the assay on MOLT-3 [4], 50 µM; in the assay with K562 it was 250 µM; in the assay on CCRF-CEM it was 50 µM; with HL60 [12] it was 50 µM. In addition, the “Phase of cell cycle accumulation over the leukemia cell lines” value with leukemia cell lines is reported as “G0/G1 phase in 7 out of the 8 leukemia cell lines”. Moreover, the “Phase of cell cycle accumulation” value with JURKAT [5] is given as “G0/G1 phase”. Moreover, the “Percentage of cells in G0/G1 phase of cell cycle (significant accumulation)” value in the assay with U937 [6] is given as “G0/G1 =70%”; in the assay on THP-1 [9], “G0/G1 =52.1%”. Also, the pIC50 with lymphoid cell lines was 3.66 to 3.89; in the assay on myeloid cell lines it was 3.30 to 3.47. In addition, the “Percentage of cells in S phase of cell cycle (significant accumulation)” value with HL60 [11] is “S =45.5%”.
For `Cc1cc(O)c2c(c1)C(=O)c1cc(O)cc(O)c1C2=O` [Emodin], the “The lowest dose of polyphenols at which there was a significant inhibition of cell proliferation compared to the vehicle control” value in the assay with HL60 [1], in the assay on U937 [3], in the assay with MOLT-3 [7], in the assay on THP-1 [8] and in the assay with JURKAT [10] was 2 µM in each case. The pIC50 with all leukemia cell lines [2] is 4.66 to 5.30. For the same molecule, the pEC50 in the assay with KG1a is less than 5.00; with MOLT-3 [4] it was 5.30; with K562, less than 5.00; in the assay on all leukemia cell lines [13] (Homo sapiens, 24 h, read-out: AP50 values (range over leukemia cell lines)) it was 4.57 to 5.70; in the assay on CCRF-CEM, less than 5.00; with HL60 [12], 5.07. In addition, the “The lowest dose of polyphenols at which there was a significant induction of apoptosis compared to the vehicle control” value in the assay with KG1a stood at 2 µM; with MOLT-3 [4] it was 2 µM; in the assay with K562, 2 µM; with CCRF-CEM it was 10 µM; in the assay on HL60 [12], 10 µM. For the same molecule, the “Phase of cell cycle accumulation over the leukemia cell lines” value with leukemia cell lines is listed as “G0/G1 phase in all leukemia cell lines”. In addition, the “Phase of cell cycle accumulation” value in the assay with JURKAT [5] is reported as “G0/G1 phase”. Moreover, the “Number of leukemia cell lines in which 50% apoptosis was induced” value in the assay with all leukemia cell lines [13] (Jurkat, MOLT3, HL-60, THP-1 and U937) is on record as 5 of the 8. For the same molecule, the “Percentage of cells in G0/G1 phase of cell cycle (significant accumulation)” value with U937 [6] is listed as “G0/G1 =60%”; with THP-1 [9] it was “G0/G1= 50.8%”; in the assay on HL60 [11] it was “G0/G1 =67.7%”.
As to `O=C(O)c1cc(O)c2c(c1)C(=O)c1cccc(O)c1C2=O` [Rhein], the “The lowest dose of polyphenols at which there was a significant inhibition of cell proliferation compared to the vehicle control” value in the assay with HL60 [1], with U937 [3], in the assay with MOLT-3 [7], with THP-1 [8] and in the assay on JURKAT [10] was 50 µM throughout. Further, the pEC50 in the assay on KG1a is less than 3.60; in the assay on MOLT-3 [4] it was 3.70; in the assay on K562, less than 3.60; in the assay on CCRF-CEM, 3.70; in the assay with HL60 [12] it was less than 3.60. Also, the “The lowest dose of polyphenols at which there was a significant induction of apoptosis compared to the vehicle control” value in the assay with KG1a, in the assay with MOLT-3 [4], in the assay with K562, in the assay on CCRF-CEM and with HL60 [12] was 50 µM in each case. Further, the “Phase of cell cycle accumulation” value with JURKAT [5] is recorded as “S-phase”. For the same molecule, the “Percentage of cells in G0/G1 phase of cell cycle (significant accumulation)” value in the assay on U937 [6] is “G0/G1 =55%”; in the assay with THP-1 [9], “G0/G1 =47%”; with HL60 [11] it was “G0/G1=65%”.
